Published values collected from several papers.
Lines come from different studies, so protocols differ.
KRAS G12D: GTPase KRas (KRAS, Homo sapiens, UniProt P01116, G12D)
CDK4: Cyclin-dependent kinase 4 (CDK4, Homo sapiens, UniProt P11802)
CHRM2: Muscarinic acetylcholine receptor M2 (CHRM2, Homo sapiens, UniProt P08172)
Chymotrypsinogen A: Chymotrypsinogen A (Bos taurus, UniProt P00766)
Flap endonuclease 1: Flap endonuclease 1 (Homo sapiens, UniProt P39748)

Structure (SMILES)	target	effect on	action	technique	notes	IC50 [nM]
CC[C@@H](C)[C@H]1NC(=O)[C@H](Cc2ccc(-c3ccccc3)cc2)NC(=O)[C@H](CC(C)C)NC(=O)[C@@H]2[C@@H](c3ccccc3)CCN2C(=O)[C@H](NC(=O)[C@@H](CCCNC(=N)N)NC(=O)[C@@H](CCCNC(=N)N)NC(C)=O)CSCSC[C@@H](C(=O)N[C@H](CCCNC(=N)N)C(=O)N[C@H](CCCNC(=N)N)C(N)=O)NC(=O)[C@H](C(C)C)NC(=O)[C@@H]2CCCN2C(=O)[C@H](CC(=O)O)NC(=O)[C@H](Cc2ccc(O)cc2)NC(=O)[C@@](C)(CO)NC1=O	KRAS G12D	enzyme activity	inhibitor	TR-FRET		> 11100
CCOC(=O)[C@H]1Cc2c(cc([N+](=O)[O-])cc2[N+](=O)[O-])[C@@H](O)[C@@]12C(=O)Nc1ccc(Cl)cc12	CDK4	cell-free assay	inhibitor	TR-FRET		780
CC[C@H](C)[C@@H]1NC(=O)[C@H](Cc2ccc(-c3ccccc3)cc2)NC(=O)[C@H](CC(C)C)NC(=O)[C@@H]2CCCN2C(=O)[C@@H](NC(=O)[C@H](CCCNC(=N)N)NC(=O)[C@H](CCCNC(=N)N)NC(C)=O)CSSC[C@@H](C(=O)N[C@@H](CCCNC(=N)N)C(=O)N[C@@H](CCCNC(=N)N)C(N)=O)NC(=O)[C@H](Cc2ccc(Cl)cc2)NC(=O)[C@@H]2C[C@@H](OCC(=O)O)CN2C(=O)[C@H](CC(=O)O)NC(=O)[C@H](Cc2ccc(O)cc2)NC(=O)[C@H](CO)NC1=O	KRAS G12D	enzyme activity	inhibitor	TR-FRET		33
CCOC(=O)[C@H]1Cc2c(cc([N+](=O)[O-])cc2[N+](=O)[O-])[C@@H](O)[C@@]12C(=O)Nc1ccc(C)cc12	CDK4	cell-free assay	inhibitor	TR-FRET		910
Cc1cc(SCc2sc(-c3ccc(C(F)(F)F)c(F)c3)nc2C)ccc1OCC(=O)O	Thyroid hormone receptor alpha (THRA, Homo sapiens, UniProt P10827)	reporter gene	antagonist	luciferase		31400
CCOC(=O)[C@H]1Cc2c(cc([N+](=O)[O-])cc2[N+](=O)[O-])[C@H](O)[C@]12C(=O)Nc1ccc(Br)cc12	CDK4	cell-free assay	inhibitor	TR-FRET		10600
CN1CCC(=C2c3ccccc3CCc3cccnc32)CC1	CHRM2	ligand displacement		radioligand		64
O=c1oc(-c2ccccc2)ns1	Chymotrypsinogen A	enzyme activity	inhibitor			10000
O=C(Nc1cc[c]([Sb](=[O])([OH])[OH])cc1)c1ccccc1	Flap endonuclease 1	enzyme activity	inhibitor	fluorescence	with preincubation	18000
CCOC(=O)[C@H]1Cc2c(cc([N+](=O)[O-])cc2[N+](=O)[O-])[C@@H](O)[C@@]12C(=O)Nc1cc(Cl)ccc12	CDK4	cell-free assay	inhibitor	TR-FRET		940
O=C(O)c1cc[c]([Sb](=[O])([OH])[OH])cc1[N+](=O)[O-]	Flap endonuclease 1	enzyme activity	inhibitor	fluorescence	with preincubation	1200
CC(C)C[C@H](NC(=O)[C@H](Cc1ccccc1)NC(=O)c1cnccn1)B(O)O	Chymotrypsinogen A	enzyme activity	inhibitor			> 33000
c1ccc(-c2c[nH]c3ncnc(N4CCOCC4)c23)cc1	Serine/threonine-protein kinase 3 (STK3, Homo sapiens, UniProt Q13188)	enzyme activity	inhibitor	ADP detection		127
Cc1[nH]ncc1-c1cc2nc([C@@H]3CC4CCN3CC4)[nH]c(=O)c2s1	Cell division cycle 7-related protein kinase (CDC7, Homo sapiens, UniProt O00311)	enzyme activity	inhibitor			1.75
CCOC(=O)CCCc1cc[c]([Sb](=[O])([OH])[OH])cc1	Flap endonuclease 1	enzyme activity	inhibitor	fluorescence	with preincubation	1700
COc1cccc(-c2nsc(=O)o2)c1	Chymotrypsinogen A	enzyme activity	inhibitor			2190
CC[C@H](C)[C@@H]1NC(=O)[C@H](Cc2ccc(-c3ccccc3)cc2)NC(=O)[C@H](CC(C)C)NC(=O)[C@@H]2CCCN2C(=O)[C@@H](NC(=O)[C@H](CCCNC(=N)N)NC(=O)[C@H](CCCNC(=N)N)NC(C)=O)CSSC[C@@H](C(=O)N[C@@H](CCCNC(=N)N)C(=O)N[C@@H](CCCNC(=N)N)C(N)=O)NC(=O)[C@H](C(C)C)NC(=O)[C@@H]2CC[C@H](c3ccccc3)N2C(=O)[C@H](CC(=O)O)NC(=O)[C@H](Cc2ccc(O)cc2)NC(=O)[C@H](CO)NC1=O	KRAS G12D	enzyme activity	inhibitor	TR-FRET		94
[O]=[Sb]([OH])([OH])[c]1ccccc1	Flap endonuclease 1	enzyme activity	inhibitor		with preincubation	130000
CCOC(=O)[C@H]1Cc2c(cc([N+](=O)[O-])cc2[N+](=O)[O-])[C@@H](O)[C@@]12C(=O)Nc1cccc(Br)c12	CDK4	cell-free assay	inhibitor	TR-FRET		2900
COc1cc(C(=O)N2CC[C@@H](O)[C@@H](N)C2)cc2nc(-c3cc4ccccc4n3CC3CC3)n(C)c12	CHRM2	calcium signal	antagonist	fluorescence		> 15800
CCOC(=O)[C@H]1Cc2c(cc([N+](=O)[O-])cc2[N+](=O)[O-])[C@@H](O)[C@@]12C(=O)Nc1ccc([N+](=O)[O-])cc12	CDK4	cell-free assay	inhibitor	TR-FRET		3310
CC(C)C[C@H](NC(=O)[C@H](Cc1ccccc1)NC(=O)[C@H](Cc1ccc(O)cc1)NC(=O)CNC(=O)[C@H](CCCCN)NC(=O)[C@H](CO)NC(=O)[C@H](CCC(N)=O)NC(=O)CNC(=O)[C@@H](NC(=O)[C@H](CO)NC(=O)[C@@H]1CCCN1C(=O)[C@H](CO)NC(=O)[C@H](CCC(N)=O)NC(=O)[C@H](Cc1ccc(O)cc1)NC(=O)[C@H](CCC(=O)O)NC(=O)[C@H](C)NC(=O)[C@H](CCCCN)NC(=O)[C@@H](N)Cc1ccccc1)C(C)C)C(=O)N[C@@H](Cc1ccccc1)C(=O)N[C@@H](CCCNC(=N)N)C(=O)N1CCC[C@H]1C(=O)N[C@@H](CCCNC(=N)N)C(=O)N[C@@H](CC(N)=O)C(N)=O	Neuromedin-U receptor 1 (Mus musculus, UniProt O55040)	ligand displacement		radioligand		0.0251
